One series has as its system various tumor cell lines. As to the kind of experiment: Antiproliferative activity on various tumor cell lines. The format is cell-based. The settings on record: read-out: IC50 against a variety of cell lines. The essentials:
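Cells seeded at 1000 per well in 18 μL medium and pre-incubated 24 h at 37°C, 5% CO2. Test compound in DMSO (final DMSO <0.1%) added at 10 points, 2-fold dilutions from 10 μM, then cultured 72 h. Cell-Titer glo reagent added and […]. Inhibition computed per concentration and IC50 obtained from sigmoid curve fit.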

A short description of series [1]: Single-dose pharmacokinetics in SD rats. The series is classed as in vivo. Particulars: after gavage or tail vein injection of V12. The essentials: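 Male SD rats (240–280 g), 4 groups of 3. Compound in DMSO/castor oil/saline 5%/5%/90%, dosed 1 mg/kg i.v. or 10 mg/kg orally. Blood drawn from fundus venous plexus at 2, 5, 15, 30 min and 1, 2, 4, 8, 24 h into heparin tubes, then centrifuged at 4°C for plasma. Plasma levels measured by LC-MS/MS with non-compartmental analysis.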

Series [2] is described as follows: Body weight of nude mice after oral administration. The series is classed as in vivo. Particulars: oral doses 100 mg/kg and 300 mg/kg.

pIC50: −log10 of the molar value. Where only a bound is given, the exact number is not on record here.

In general, pIC50 refers to the IC50 on a negative log10 scale, so that one unit is a factor of ten.

Turning to `Cc1cc2c(C(=O)O)cccc2n1-c1nc2c(c(NCc3ccccc3)n1)CCCN2` [V13, 1-(4-(Benzylamino)-5,6,7,8-Tetrahydropyrido[2,3-D]pyrimidin-2-Yl)-2-Methyl-1H-Indole-4-Carboxylic Acid], the pIC50 in the series on various tumor cell lines was > 6.00.

Take `CONC(=O)c1cccc2c1cc(C)n2-c1nc2c(c(NCc3ccccc3)n1)CCCN2` [V12, 1-(4-(Benzylamino)-5,6,7,8-Tetrahydropyrido[2,3-D]pyrimidin-2-Yl)-N-Methoxy-2-Methyl-1H-Indole-4-Carboxamide]: in series [1], the metabolism in vivo result is “rapidly metabolizes into V13”. Also, the pIC50 in the series with various tumor cell lines is > 6.00. The “body weight of the nude mice” value in series [2] was “comparable to that of the control group”.

The values above are taken from PMC12126168 (Drug Design, Development and Therapy, 2025).
